An excerpt weighted towards active compounds, which were near 1.3% of everything screened.
JMJD2C inh: inhibitors of human GASC-1 (JMJD2C) demethylase | inhibition, % at 2.35 µM | Q9H3R0 | GST-JMJD2C(1-420) H3K9me3 demethylation, DELFIA europium | actives 0.069% (n = 330,000);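 active means more than half of a compound's replicate wells show inhibition beyond 50%, single wells judged on their own value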;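 further: signal counts dimethyl H3K9 product captured on neutravidin plate; 0% = median of DMSO wells and 100% = 0.3 times that DMSO median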
GRK2 aptamer HTS: inhibitors of human GRK2 displacing RNA aptamer; inhibition of aptamer binding, % at 10 µM; bead flow cytometry, FAM-aptamer displacement from GRK2; actives 0.59% (n = 330,000);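 active means inhibition of aptamer binding above 40%, roughly 3 SD of noise, on plates passing a quality check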;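 further: median bead fluorescence of bound FAM aptamer so fluorescent compounds give negative values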
Target sequence (P25098 whole entry, looked up): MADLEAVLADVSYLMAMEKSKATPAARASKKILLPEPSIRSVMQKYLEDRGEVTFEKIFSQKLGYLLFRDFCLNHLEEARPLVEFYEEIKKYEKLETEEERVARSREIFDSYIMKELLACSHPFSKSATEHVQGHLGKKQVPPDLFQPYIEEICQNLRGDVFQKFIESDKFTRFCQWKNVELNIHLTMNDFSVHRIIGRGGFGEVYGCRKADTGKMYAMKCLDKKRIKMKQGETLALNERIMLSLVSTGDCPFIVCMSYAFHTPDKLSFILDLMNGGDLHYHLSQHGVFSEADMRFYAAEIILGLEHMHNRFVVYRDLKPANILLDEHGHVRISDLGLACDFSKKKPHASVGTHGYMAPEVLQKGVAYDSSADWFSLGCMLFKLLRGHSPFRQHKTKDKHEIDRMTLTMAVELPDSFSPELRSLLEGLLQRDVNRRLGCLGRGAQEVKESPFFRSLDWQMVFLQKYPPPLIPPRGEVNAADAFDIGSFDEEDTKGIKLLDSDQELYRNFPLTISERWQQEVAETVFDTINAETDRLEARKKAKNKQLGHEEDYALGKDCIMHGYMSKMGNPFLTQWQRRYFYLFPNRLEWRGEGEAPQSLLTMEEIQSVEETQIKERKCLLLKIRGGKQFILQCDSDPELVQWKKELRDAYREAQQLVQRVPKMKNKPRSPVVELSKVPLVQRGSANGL
procasp7 counter: activates human procaspase-7, counter-screen for procaspase-3 activators. activation, % at 8.5 µM. P55210. recombinant procaspase-7, Ac-DEVD-pNA absorbance 405 nm; D23A/D198A/D206A triple mutant, cannot self-cleave; scale: DMSO 0, 5 µM enzyme 100. AID 463210. actives 0.093% (n = 330,000);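 active means percent activation above the screen-wide mean plus 3 SD, cut at about 25% in these data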
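Replicates: singlicate. Assay system: Procaspase-7 triple mutant (PC-7 D3A). Signal: 405 nm absorbance of p-nitroaniline. Times: 1 h preincubation, 2 h reaction. Buffer or medium: Zinc-free HEPES pH 7.4 with 300 mM NaCl, 0.01% Triton X-100. Also added: DEVD-pNA substrate. Benchmarks: DMSO wells as 0%, DMSO with 5 µM added PC-7 as 100%.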
VLA-4 inh: inhibition in a human VLA-4 binding assay. VLA-4 expressing cells, ligand binding flow cytometry. inhibition, % (about 7 µM as worked out from the volumes in the protocol). actives 0.2% (n = 330,000); in the data active means inhibition above about 50%
Lipid droplet: hepatic lipid droplet formation modulation; AML12 mouse hepatocytes, oleate lipid droplets, BODIPY imaging; inhibition, % at 6.5 µM; actives 0.4% (n = 240,000);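 active means lipid droplet intensity inhibited by at least 50%, with more than 500 cells counted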
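material = mouse AML12 hepatocyte cell line, fixed after treatment | also added = 100 µM oleic acid challenge | doses = compound at 6.5 µM only | schedule = overnight exposure | technique = Image-based BODIPY and DAPI two-channel analysis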
procasp3 activ: procaspase-3 (human) activation | P42574 | recombinant procaspase-3 D3A, Ac-DEVD-pNA absorbance 405 nm | activation, % at 8.5 µM | actives 0.11% (n = 330,000) | AID 463141;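 active means activation above the mean of all tested compounds plus 3 SD, cut at about 21% in these data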;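 further: 0% = DMSO alone and 100% = DMSO wells spiked with extra 5 µM PC-3 D3A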
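material = Procaspase-3 D3A mutant | probe or stimulus = Ac-DEVD-pNA | compound = single dose, 8.5 µM nominal compound, 0.8% DMSO | timing = 1 h preincubation, 2 h reaction | measured by = 405 nm absorbance of p-nitroaniline, reads at 0 and 120 min | benchmarks = DMSO-only low control, 5 µM PC-3 D3A high control | repeats = singlicate, each compound tested once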
GRK2 inh confirm: confirmation of human GRK2 inhibitors displacing RNA aptamer | bead-bound GRK2, FAM-aptamer displacement, flow cytometry | aptamer displacement, % at 10 µM | shares compounds with GRK2 aptamer HTS | actives 4% (n = 2,000);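 active means aptamer displacement above 40%, near three times the noise of non-fluorescent compounds, on plates passing quality checks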;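 further: negative values mostly reflect intrinsic compound fluorescence rather than true enhancement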
Aptamer quench SP: counter-screen for GRK2 aptamer inhibitors: fluorescent aptamer quenchers | 2,000 tested, under 10 active | Carboxyfluorescein RNA aptamer on beads, flow cytometry quenching; active compounds read low | shares compounds with GRK2 aptamer HTS | AID 504580 | fluorescence response (% of DMSO), % at 10 µM;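 active means compounds that quench the bead-bound fluorescent RNA probe, cutting fluorescence to under half of the solvent control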;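 further: counterscreen run without GRK2 so only probe quenching by compound is measured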
GRK2 confirm 2: confirmation of human GRK2 inhibitors binding RNA aptamer site. shares compounds with GRK2 aptamer HTS. bead-bound GRK2, FAM-aptamer displacement, flow cytometry. 360 tested, under 10 active. inhibition of aptamer binding, % at 10 µM;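 active means inhibition of aptamer binding above 40%, about triple the noise seen with nonglowing compounds, on plates passing quality control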;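 further: negative values mostly come from compounds that fluoresce themselves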
FAM quench SP: quenches fluorescent RNA aptamer, GRK2 hit artifact. shares compounds with GRK2 aptamer HTS. carboxyfluorescein RNA aptamer beads, flow cytometry quenching; active compounds read low. fluorescence response vs DMSO, % at 10 µM. 360 tested, under 10 active. AID 588494;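 active means response vs DMSO under 50%, meaning signal dropped by over half, treated as fluorescence quencher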;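 further: labelled aptamer on streptavidin beads without GRK2 as a quench counter-screen; 100% = bead fluorescence of DMSO wells and lower means quenching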
The depositor's hits bear a star.

For O=C(Cn1nnnc1CN1CCOCC1)N1CCC(c2cccc(Cl)c2)C1 (stereo unspecified) the results were JMJD2C inh -3, GRK2 aptamer HTS 0, procasp7 counter -1, VLA-4 inh 5, Lipid droplet 0 and procasp3 activ -2.
CCOc1ccccc1N(C)C(=O)CCS(=O)(=O)c1ccc2c(c1)NC(=O)C(C)S2 (stereo unspecified) was read as JMJD2C inh -2, GRK2 aptamer HTS 5, procasp7 counter -5, VLA-4 inh 12, Lipid droplet -18, procasp3 activ 12, GRK2 confirm 2 -5 and FAM quench SP 101.
O=C1NC(=S)S/C1=C\c1ccc(SCc2ccccc2)o1 was read as JMJD2C inh 1, GRK2 aptamer HTS 46*, procasp7 counter -36, VLA-4 inh 26, Lipid droplet -2, procasp3 activ -29, GRK2 inh confirm 21 and Aptamer quench SP 97.
Screening COc1cc(SSc2cc(OC)cc([N+](=O)[O-])c2N)c(N)c([N+](=O)[O-])c1 returned JMJD2C inh -17, GRK2 aptamer HTS 87*, procasp7 counter -46, VLA-4 inh -4, Lipid droplet 9, procasp3 activ -30, GRK2 inh confirm -14 and Aptamer quench SP 95.
CCC(=O)Nc1c(S(=O)(=O)c2ccccc2)c2nc3ccccc3nc2n1C(C)c1ccccc1 (stereo unspecified) was read as JMJD2C inh 26, GRK2 aptamer HTS 3, procasp7 counter -23, VLA-4 inh 9, Lipid droplet 16 and procasp3 activ 6.
`Cn1c(=S)n(CCC(=O)O)c2ccccc21` gave JMJD2C inh 6, GRK2 aptamer HTS 15, procasp7 counter -4, VLA-4 inh -4, Lipid droplet 5, procasp3 activ -4, GRK2 inh confirm -1 and Aptamer quench SP 98.
COc1cc(NC(=O)COc2ccccc2C)ccc1NC(=O)c1ccco1 was read as JMJD2C inh 2, GRK2 aptamer HTS 51*, procasp7 counter 6, VLA-4 inh -1, Lipid droplet -2, procasp3 activ 1, GRK2 confirm 2 -4 and FAM quench SP 101.
For O=C(NC1CCCCC1)C(c1ccc2ncccc2c1)N(Cc1ccc(F)cc1)C(=O)c1ccc2c(c1)OCCO2 (stereo unspecified) the results were JMJD2C inh -14, GRK2 aptamer HTS 48*, procasp7 counter -10, VLA-4 inh 16, procasp3 activ -2, GRK2 inh confirm 2 and Aptamer quench SP 100.
CCOC(=O)n1c(=O)n(Cc2ccccc2C)c2ccccc21 was read as JMJD2C inh 0, GRK2 aptamer HTS 0, procasp7 counter 1, VLA-4 inh -2, Lipid droplet -14 and procasp3 activ 12.
N=C1/C(=C/c2ccco2)C(=O)N=C2SC(CC(=O)N3CCCC3)=NN12 was read as JMJD2C inh 21, GRK2 aptamer HTS 46*, procasp7 counter 1, VLA-4 inh -1, Lipid droplet 3, procasp3 activ 7, GRK2 inh confirm 14 and Aptamer quench SP 96.
`COc1ccc(NC(=O)C(=O)N2N=C3CCCCC3C2(O)C(F)(F)F)cc1` (stereo unspecified) gave JMJD2C inh 10, GRK2 aptamer HTS 41*, procasp7 counter 5, VLA-4 inh -2, Lipid droplet -1, procasp3 activ 4, GRK2 confirm 2 9 and FAM quench SP 109.
Screening CCOc1ccccc1C1c2[nH]c3ccccc3c2C[C@H]2C(=O)N(C3CCN(Cc4ccccc4)CC3)CC(=O)N12 (stereo partly specified) returned JMJD2C inh -8, GRK2 aptamer HTS 0, VLA-4 inh 4, Lipid droplet 2, GRK2 inh confirm -13 and Aptamer quench SP 101.
For O=[N+]([O-])c1ccc2nc(SCc3cn4cccnc4n3)[nH]c2c1 the results were JMJD2C inh -6, GRK2 aptamer HTS 89*, procasp7 counter -7, VLA-4 inh 1, Lipid droplet -1, procasp3 activ -4, GRK2 inh confirm -1 and Aptamer quench SP 99.
`Cc1ccc(C2CC(=O)Nc3cc4c(cc32)OCCO4)s1` (stereo unspecified) gave JMJD2C inh -20, GRK2 aptamer HTS 6, procasp7 counter -7, VLA-4 inh -3, Lipid droplet 12, procasp3 activ -2, GRK2 inh confirm -2 and Aptamer quench SP 101.
Cc1c(C(=O)N2CCCC2)c(S(=O)(=O)NCCc2ccccc2)c(C)n1C was read as JMJD2C inh 9, GRK2 aptamer HTS 6, procasp7 counter -1, VLA-4 inh -5, Lipid droplet -29 and procasp3 activ 2.
COc1cc2c(cc1NC(=O)C(C)OC(=O)c1ccc(S(=O)(=O)Nc3ccccc3Cl)cc1)oc1ccccc12 (stereo unspecified) was read as JMJD2C inh 0, GRK2 aptamer HTS 0, procasp7 counter 2, VLA-4 inh 26, Lipid droplet -6 and procasp3 activ -3.
CSCCC(NC(=O)COc1ccccc1)C(=O)N1CCN(C(C)=O)CC1 (stereo unspecified) was read as JMJD2C inh 0, GRK2 aptamer HTS 0, procasp7 counter 4, VLA-4 inh 13, Lipid droplet 3 and procasp3 activ 3.
Screening O=C(NCc1ccccn1)C1CCCN(Cc2cnn(-c3ccccc3)c2-n2cccc2)C1 (stereo unspecified) returned JMJD2C inh 9, GRK2 aptamer HTS 0, procasp7 counter 7, VLA-4 inh -21, procasp3 activ -5, GRK2 inh confirm 1 and Aptamer quench SP 102.
`Cc1onc(-c2ccccc2)c1C(=O)n1cc(Br)cn1` gave JMJD2C inh -1, GRK2 aptamer HTS 69*, procasp7 counter 12, VLA-4 inh -1, Lipid droplet -6, procasp3 activ 10, GRK2 inh confirm 0 and Aptamer quench SP 97.
CN(CC(=O)Nc1ccc(Cl)c(C(F)(F)F)c1)CC(=O)NC1CCCCC1 was read as JMJD2C inh 2, GRK2 aptamer HTS 1, procasp7 counter 13, VLA-4 inh 15 and procasp3 activ 2.
Screening COC(=O)c1sccc1S(=O)(=O)N1CCCC(N(C)CCc2ccccn2)C1 (stereo unspecified) returned JMJD2C inh -1, GRK2 aptamer HTS 4, procasp7 counter -9, VLA-4 inh -10, Lipid droplet -7 and procasp3 activ 2.

High-throughput results: PubChem BioAssay, several laboratories
